Measured values from ChEMBL document CHEMBL4043129, “Design, synthesis and bioactivities of Celecoxib analogues or derivatives” (Bioorg Med Chem, 2017).
The source made the active and inactive calls. The rule behind the calls is not given here.

Legend:
Rattus norvegicus [1] = experiment: In-vivo inhibition of COX2 in rat at 20 mg/kg measured after 60 mins; format: functional; details: 1 h
[2] = biological target: T1, Prostaglandin G/H synthase 2 (Rattus norvegicus, UniProt P35355); experiment: Inhibition of COX-2 in rat peritoneal macrophages assessed as reduction in PGE2 production using radiolabelled-arachidonic acid as substrate pretreated for 30 mins followed by substrate addition measured after 30 mins
T1 sequence (P35355 whole entry): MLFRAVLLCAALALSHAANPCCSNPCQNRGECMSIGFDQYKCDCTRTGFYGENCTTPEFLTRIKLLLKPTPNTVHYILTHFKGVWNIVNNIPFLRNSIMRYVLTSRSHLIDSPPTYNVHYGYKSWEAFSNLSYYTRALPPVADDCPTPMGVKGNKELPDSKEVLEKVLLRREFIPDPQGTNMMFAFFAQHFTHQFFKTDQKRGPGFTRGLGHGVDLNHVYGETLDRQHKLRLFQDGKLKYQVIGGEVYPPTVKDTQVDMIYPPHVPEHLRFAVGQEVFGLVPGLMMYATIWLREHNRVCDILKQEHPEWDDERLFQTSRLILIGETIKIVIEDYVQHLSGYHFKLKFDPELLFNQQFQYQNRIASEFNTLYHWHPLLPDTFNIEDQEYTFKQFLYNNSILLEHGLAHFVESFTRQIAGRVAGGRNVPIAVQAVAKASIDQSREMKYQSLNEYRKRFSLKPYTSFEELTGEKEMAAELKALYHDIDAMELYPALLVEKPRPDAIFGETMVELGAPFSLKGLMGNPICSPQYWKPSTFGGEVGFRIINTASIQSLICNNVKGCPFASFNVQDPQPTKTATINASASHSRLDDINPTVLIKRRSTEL

Rattus norvegicus [3] = experiment: In-vivo inhibition of COX2 in rat at 20 mg/kg measured after 20 mins; format: functional
Rattus norvegicus [4] = experiment: In-vivo inhibition of COX2 in rat at 20 mg/kg measured after 120 mins; format: functional; details: 2 h
[5] = Dissociation constant, pKa of the compound; format: physicochemical
[6] = Selectivity index, ratio of IC50 for COX1 in rat peritoneal macrophages to IC50 for COX2 in rat peritoneal macrophages
How it was run: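 Both IC50s come from gelatin-elicited rat peritoneal macrophages given 0.5% FCS RPMI-1640 for 24 h, then compound for 30 min and arachidonic acid for 30 min. COX-1 was read as 125I-6-keto-PGF1α. For COX-2, cells first had 10% FCS for 1 h, a PBS rinse and […] LPS for 8 h, and supernatant PGE2 was read. Each IC50 is the concentration halving radioactivity.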

[7] = biological target: T2, Prostaglandin G/H synthase 1 (Rattus norvegicus, UniProt Q63921); experiment: Inhibition of COX-1 in rat peritoneal macrophages assessed as reduction in [125I]-6-Keto-PGF1alpha production using arachidonic acid as substrate pretreated for 30 mins followed by substrate addition measured after 30 mins
T2 sequence (Q63921 whole entry): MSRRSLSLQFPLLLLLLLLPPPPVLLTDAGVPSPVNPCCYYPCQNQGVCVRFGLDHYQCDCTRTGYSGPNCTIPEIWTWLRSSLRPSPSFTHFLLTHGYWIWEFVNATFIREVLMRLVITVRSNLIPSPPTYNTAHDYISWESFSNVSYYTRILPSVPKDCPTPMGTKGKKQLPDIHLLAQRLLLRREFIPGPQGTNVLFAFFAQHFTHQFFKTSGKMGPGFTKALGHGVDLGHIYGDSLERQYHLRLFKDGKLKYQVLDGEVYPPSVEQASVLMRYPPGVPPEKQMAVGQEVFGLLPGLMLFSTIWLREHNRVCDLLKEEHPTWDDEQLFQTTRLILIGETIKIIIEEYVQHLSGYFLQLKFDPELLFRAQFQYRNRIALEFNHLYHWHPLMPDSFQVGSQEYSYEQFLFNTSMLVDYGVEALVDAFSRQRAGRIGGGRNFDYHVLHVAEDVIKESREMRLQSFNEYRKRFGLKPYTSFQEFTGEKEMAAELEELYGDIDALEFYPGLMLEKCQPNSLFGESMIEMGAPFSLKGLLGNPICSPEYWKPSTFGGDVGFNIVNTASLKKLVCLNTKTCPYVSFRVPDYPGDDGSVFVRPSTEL
How it was run: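 Rat peritoneal macrophages were elicited with 5 mL 0.5% gelatin i.p. and harvested after 5 h. Cells were washed, seeded at 1.0 × 10^6/mL and adhered 24 h at 37 °C, 5% CO2, then kept 24 h in 0.5% FCS RPMI-1640. Compounds at several concentrations were added for 30 min, then arachidonic acid for 30 min. 125I-6-keto-PGF1α was read by kit, and IC50 was taken as the concentration halving radioactivity.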

Rattus norvegicus [8] = experiment: Anti-inflammatory activity in rat assessed as reduction in PGE2 release at 20 mg/kg measured after 2 hrs; format: functional, organism-based
Rattus norvegicus [9] = experiment: In-vivo inhibition of COX2 in rat at 20 mg/kg measured after 40 mins; format: functional
[10] = Lipid/water partition coefficient, log P of the compound; format: physicochemical
Rattus norvegicus [11] = experiment: In-vivo inhibition of COX2 in rat at 20 mg/kg measured after 90 mins; format: functional; details: 1.5 h

| Compound | inhibition in vivo at 20 mg/kg (Rattus norvegicus [1]) [%] | IC50 [2] [µM] | inhibition in vivo at 20 mg/kg (Rattus norvegicus [3]) [%] | inhibition in vivo at 20 mg/kg (Rattus norvegicus [4]) [%] | pKa [5] | Ratio IC50 [6] | IC50 [7] [µM] | Activity (Rattus norvegicus [8]) | inhibition in vivo at 20 mg/kg (Rattus norvegicus [9]) [%] | logP [10] | inhibition in vivo at 20 mg/kg (Rattus norvegicus [11]) [%] |
| --- | --- | --- | --- | --- | --- | --- | --- | --- | --- | --- | --- |
| CN1C=CN(C2SC(C(F)(F)F)=CN2c2ccc(S(N)(=O)=O)cc2)C=C1 (stereo not given) | 86.1 | 0.0793 | 42.5 | 98 | 7.5 | 660.3 | 52.4 | Active | 63.1 | 2.38 | 97.3 |
| CC1=CN(c2ccc(S(N)(=O)=O)cc2)C(C2C=CN(C)C=C2)N1 (stereo not given) | – | – | – | – | – | – | – | Active | – | – | – |
| CC1=CN(c2ccc(S(N)(=O)=O)cc2)C(C2C=CN(C)C=C2)S1 (stereo not given) | – | 1.53 | – | – | 7.39 | 37.1 | 56.9 | – | – | 2.12 | – |
| CC1=CN(c2ccc(S(N)(=O)=O)cc2)C(N2C=CN(C)C=C2)O1 (stereo not given) | – | 20.1 | – | – | 7.01 | 4.9 | 98.5 | – | – | 1.04 | – |
| CC1=CN(c2ccc(S(N)(=O)=O)cc2)C(N2C=CN(C)C=C2)S1 (stereo not given) | – | 16.4 | – | – | 7.2 | 4.8 | 76.9 | – | – | 1.75 | – |
| CN1C=CC(C2OC(C(Cl)(Cl)Cl)=CN2c2ccc(S(N)(=O)=O)cc2)C=C1 (stereo not given) | – | 13.7 | – | – | 7.63 | 6.1 | 83.1 | – | – | 2.78 | – |
| CN1C=CC(C2SC(C(Cl)(Cl)Cl)=CN2c2ccc(S(N)(=O)=O)cc2)C=C1 (stereo not given) | – | 12.7 | – | – | 8 | 7.7 | 98.2 | – | – | 3.5 | – |
| Cc1ccc(-c2cc(C(F)(F)F)nn2-c2ccc(S(N)(=O)=O)cc2)cc1 [CELECOXIB] | 89.1 | – | 45.3 | 100 | – | – | – | – | 68.4 | – | 100 |
| CN1C=CN(C2SC(C(Cl)(Cl)Cl)=CN2c2ccc(S(N)(=O)=O)cc2)C=C1 (stereo not given) | – | 11.6 | – | – | 7.76 | 7.7 | 88.6 | – | – | 3.13 | – |
| CN1C=CN(C2OC(C(F)(F)F)=CN2c2ccc(S(N)(=O)=O)cc2)C=C1 (stereo not given) | – | 1.27 | – | – | 7.18 | 43.8 | 55.6 | – | – | 1.68 | – |
| CN1C=CC(C2OC(C(F)(F)F)=CN2c2ccc(S(N)(=O)=O)cc2)C=C1 (stereo not given) | 87.5 | 0.053 | 44.6 | 100 | 7.33 | 947.5 | 50.2 | Active | 64.9 | 2.05 | 99.6 |
| CN1C=CN(C2NC(C(F)(F)F)=CN2c2ccc(S(N)(=O)=O)cc2)C=C1 (stereo not given) | – | – | – | – | – | – | – | Active | – | – | – |
| CN1C=CN(C2OC(C(Cl)(Cl)Cl)=CN2c2ccc(S(N)(=O)=O)cc2)C=C1 (stereo not given) | 85.9 | 0.099 | 40.6 | 97.9 | 7.55 | 539.3 | 53.4 | Active | 60.9 | 2.41 | 95.4 |
| CC1=CN(c2ccc(S(N)(=O)=O)cc2)C(C2C=CN(C)C=C2)O1 (stereo not given) | – | 17.4 | – | – | 7.09 | 5.5 | 95.2 | – | – | 1.4 | – |
| CN1C=CC(C2SC(C(F)(F)F)=CN2c2ccc(S(N)(=O)=O)cc2)C=C1 (stereo not given) | – | 8.08 | – | – | 7.62 | 10 | 80.5 | – | – | 2.77 | – |
